Source: ChEMBL document CHEMBL4041520, “Novel pyrimidine-2,4-dione-1,2,3-triazole and furo[2,3-d]pyrimidine-2-one-1,2,3-triazole hybrids as potential anti-cancer agents: Synthesis, computational and X-ray analysis and biological evaluation” (Eur J Med Chem, 2017)
Activity calls are given as the source filed them. The calls are words filed in the database; no cut-off is given here.

How the values were obtained:
HeLa [1] = experiment: Antiproliferative activity against human HeLa cells after 72 hrs by MTT assay; format: functional, cell-based
In short: (§1)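 Monolayers grown in DMEM with 10% FBS and 2 mM L-glutamine at 37 °C, 5% CO2. Cells seeded at 5000 per well on day 0. Compounds added in five 10-fold dilutions (0.01–100 µM), DMSO ≤0.1%, for 72 h. MTT absorbance converted to percentage growth versus untreated wells. IC50 by linear regression of the dose-response curve; highest concentration reported when not reached. Quadruplicate points, three experiments.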

NIH3T3 = experiment: Antiproliferative activity against mouse NIH/3T3 cells after 72 hrs by MTT assay; format: cell-based; conditions: NIH3T3, 72 h; in short: as §1
A549 = experiment: Antiproliferative activity against human A549 cells after 72 hrs by MTT assay; format: functional, cell-based; conditions: A549, 72 h; in short: as §1
HepG2 [2] = experiment: Antiproliferative activity against human HepG2 cells after 72 hrs by MTT assay; format: functional, cell-based; conditions: HepG2, 72 h; in short: as §1
CFPAC-1 = experiment: Antiproliferative activity against human CFPAC-1 cells after 72 hrs by MTT assay; format: functional, cell-based; conditions: CFPAC-1, 72 h; in short: as §1
SW-620 = experiment: Antiproliferative activity against human SW620 cells after 72 hrs by MTT assay; format: functional, cell-based; conditions: SW-620, 72 h; in short: as §1
[3] = Mitochondrial toxicity in human HepG2 cells grown in presence of galactose; format: cell-based
In short: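 HepG2 kept for more than 5 passages in glucose-free DMEM with 10 mM galactose, 2 mM glutamine, 5 mM HEPES, 10% FBS and 1 mM sodium pyruvate.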

HeLa [4] = experiment: Induction of apoptosis in human HeLa cells assessed as viable cells at 2 times antiproliferative IC50 after 48 hrs by Annexin-V FITC/propidium iodide staining based fluorescence microscopic method (reference value: 75%); format: functional
In short: (§2)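 Cells seeded in 8-well chamber slides and exposed to compound at 2× IC50 for 48 h. After washing in incubation buffer, Annexin-V-FITC labelling for 15 min at room temperature. Cells fixed with 20% glycerol; PI used as nuclear stain. Scored by fluorescence microscopy as viable (PI-/AnnV-), early apoptotic (PI-/AnnV+), late apoptotic/primary necrotic (PI+/AnnV+) or secondary necrotic (PI+) percentages.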

HeLa [5] = experiment: Induction of apoptosis in human HeLa cells assessed as late apoptotic cells at 2 times antiproliferative IC50 after 48 hrs by Annexin-V FITC/propidium iodide staining based fluorescence microscopic method (reference value: 2.3%); format: functional; in short: as §2
[6] = molecular target: Wee1-like protein kinase (Homo sapiens) (UniProt P30291); experiment: Inhibition of Wee-1 kinase phosphorylation in human HeLa cells at 2 times antiproliferative IC50 after 48 hrs by Western blot method; format: cell-based
Chain of Wee1-like protein kinase (Homo sapiens) (P30291 whole entry, looked up): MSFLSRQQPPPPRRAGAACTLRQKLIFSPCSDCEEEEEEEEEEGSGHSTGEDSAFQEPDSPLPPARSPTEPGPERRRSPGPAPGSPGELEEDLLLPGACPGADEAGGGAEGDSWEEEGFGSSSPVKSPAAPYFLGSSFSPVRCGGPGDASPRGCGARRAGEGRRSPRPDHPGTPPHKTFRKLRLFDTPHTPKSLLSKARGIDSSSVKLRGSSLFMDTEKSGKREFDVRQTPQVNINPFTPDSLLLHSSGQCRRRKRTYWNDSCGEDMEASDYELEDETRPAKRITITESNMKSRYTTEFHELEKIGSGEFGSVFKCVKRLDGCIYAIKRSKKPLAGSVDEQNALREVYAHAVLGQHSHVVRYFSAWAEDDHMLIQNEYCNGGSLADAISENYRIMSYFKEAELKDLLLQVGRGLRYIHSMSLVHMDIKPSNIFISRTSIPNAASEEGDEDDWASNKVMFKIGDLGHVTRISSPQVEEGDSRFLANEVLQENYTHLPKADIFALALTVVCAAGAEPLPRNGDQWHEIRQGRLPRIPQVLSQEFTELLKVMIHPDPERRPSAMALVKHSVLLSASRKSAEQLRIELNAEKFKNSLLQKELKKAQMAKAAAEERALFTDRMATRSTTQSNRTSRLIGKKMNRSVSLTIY
In short: (§3)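 Cells seeded at 200000 per well and treated at 2× IC50 for 48 h. Lysed in RIPA buffer with protease inhibitors. 50 µg protein run on 12% Tris-glycine gels and transferred to PVDF. Blocked in 4% BSA/TBST, probed overnight at 4 °C with anti-p-SK1, ASAH1 or p-Wee1, then HRP secondary. Chemiluminescent detection; densitometry normalized to alpha-tubulin. Two independent experiments, mean ± SD.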

[7] = Mitochondrial toxicity in human HepG2 cells grown in presence of glucose; format: cell-based
HeLa [8] = experiment: Induction of apoptosis in human HeLa cells assessed as secondary necrotic cells at 2 times antiproliferative IC50 after 48 hrs by Annexin-V FITC/propidium iodide staining based fluorescence microscopic method (reference value: 2.3%); format: functional; in short: as §2
HeLa [9] = experiment: Induction of apoptosis in human HeLa cells assessed as early apoptotic cells at 2 times antiproliferative IC50 after 48 hrs by Annexin-V FITC/propidium iodide staining based fluorescence microscopic method (reference value: 20.4%); format: functional; in short: as §2
[10] = molecular target: Wee1-like protein kinase (Homo sapiens) (UniProt P30291); experiment: Inhibition of Wee-1 kinase in human HeLa cells assessed as reduction in SK1 phosphorylation at 2 times antiproliferative IC50 after 48 hrs by Western blot method; format: cell-based; in short: as §3
[11] = molecular target: Wee1-like protein kinase (Homo sapiens) (UniProt P30291); experiment: Inhibition of Wee-1 kinase in human HeLa cells assessed as downregulation of ASAH at 2 times antiproliferative IC50 after 48 hrs by Western blot method; format: cell-based; in short: as §3
[12] = molecular target: Wee1-like protein kinase (Homo sapiens) (UniProt P30291); experiment: Inhibition of Wee-1 kinase in human HepG2 cells assessed as reduction in SK1 phosphorylation at 2 times antiproliferative IC50 after 48 hrs by Western blot method; format: cell-based; in short: as §3
HepG2 [13] = experiment: Induction of apoptosis in human HepG2 cells assessed as late apoptotic cells at 2 times antiproliferative IC50 after 48 hrs by Annexin-V FITC/propidium iodide staining based fluorescence microscopic method relative to control; format: functional; in short: as §2
HepG2 [14] = experiment: Induction of apoptosis in human HepG2 cells assessed as secondary necrotic cells at 2 times antiproliferative IC50 after 48 hrs by Annexin-V FITC/propidium iodide staining based fluorescence microscopic method (reference value: 5.2%); format: functional; in short: as §2
HepG2 [15] = experiment: Induction of apoptosis in human HepG2 cells assessed as viable cells at 2 times antiproliferative IC50 after 48 hrs by Annexin-V FITC/propidium iodide staining based fluorescence microscopic method (reference value: 94.2%); format: functional; in short: as §2
HepG2 [16] = experiment: Induction of apoptosis in human HepG2 cells assessed as early apoptotic cells at 2 times antiproliferative IC50 after 48 hrs by Annexin-V FITC/propidium iodide staining based fluorescence microscopic method (reference value: 0.6%); format: functional; in short: as §2
[17] = molecular target: Wee1-like protein kinase (Homo sapiens) (UniProt P30291); experiment: Inhibition of Wee-1 kinase in human HepG2 cells assessed as downregulation of ASAH at 2 times antiproliferative IC50 after 48 hrs by Western blot method; format: cell-based; in short: as §3
[18] = molecular target: Wee1-like protein kinase (Homo sapiens) (UniProt P30291); experiment: Inhibition of Wee-1 kinase phosphorylation in human HepG2 cells at 2 times antiproliferative IC50 after 48 hrs by Western blot method; format: cell-based; in short: as §3

| Compound | IC50 (HeLa [1]) | IC50 (NIH3T3) | IC50 (A549) | IC50 (HepG2 [2]) | IC50 (CFPAC-1) | IC50 (SW-620) | IC50 [3] | IC50 [7] | other results |
| --- | --- | --- | --- | --- | --- | --- | --- | --- | --- |
| O=c1[nH]c(=O)n(Cc2cn(-c3ccc(F)cc3)nn2)cc1Br | 72.9 µM | 50800 nM | 64 µM | 68.9 µM | > 100 µM | > 100 µM | – | – | – |
| O=c1[nH]c(=O)n(Cc2cn(-c3ccc(Cl)cc3)nn2)cc1Br | 33.3 µM | 6700 nM | 40.9 µM | 19.1 µM | 39.5 µM | > 100 µM | – | – | – |
| O=c1c(Br)cn(Cc2cn(-c3cc(Cl)cc(Cl)c3)nn2)c(=O)n1Cc1cn(-c2cc(Cl)cc(Cl)c2)nn1 | > 100 µM | 4300 nM | 95.8 µM | 42.7 µM | > 100 µM | > 100 µM | – | – | – |
| O=c1c(Br)cn(Cc2cn(-c3ccccc3F)nn2)c(=O)n1Cc1cn(-c2ccccc2F)nn1 | 1.64 µM | 590 nM | 5.33 µM | 7.11 µM | 4.53 µM | 7.86 µM | 4.67 µM | 7.11 µM | Activity (HeLa [4]): 71.3%; Activity (HeLa [5]): 1.8%; inhibition [6]: inactive; Activity (HeLa [8]): 3%; Activity (HeLa [9]): 23.9%; inhibition [10]: inactive; inhibition [11]: inactive |
| O=c1c(Br)cn(Cc2cn(-c3ccc(Cl)cc3)nn2)c(=O)n1Cc1cn(-c2ccc(Cl)cc2)nn1 | 6.13 µM | 370 nM | 7.41 µM | 3.62 µM | 5.92 µM | 5.63 µM | 7.1 µM | 3.82 µM | inhibition [12]: Active; Activity (HepG2 [13]): 0%; Activity (HepG2 [14]): 15.2%; Activity (HepG2 [15]): 50%; Activity (HepG2 [16]): 34.8%; inhibition [17]: Active; inhibition [18]: Active |
| O=c1[nH]c(=O)n(Cc2cn(-c3cc(Cl)cc(Cl)c3)nn2)cc1Br | 8.42 µM | 1160 nM | 80.7 µM | 7.66 µM | 5.51 µM | 9.87 µM | – | – | – |
| O=c1[nH]c(=O)n(Cc2cn(-c3ccccc3F)nn2)cc1Br | 93.9 µM | 59300 nM | > 100 µM | > 100 µM | > 100 µM | ≥ 100 µM | – | – | – |
| O=c1c(Br)cn(Cc2cn(-c3ccc(F)cc3)nn2)c(=O)n1Cc1cn(-c2ccc(F)cc2)nn1 | 12.6 µM | 70 nM | 25.4 µM | 4.47 µM | 6.87 µM | 9.82 µM | 4.57 µM | 4.78 µM | inhibition [12]: inactive; Activity (HepG2 [13]): 0%; Activity (HepG2 [14]): 0.5%; Activity (HepG2 [15]): 72.9%; Activity (HepG2 [16]): 26.6%; inhibition [17]: inactive; inhibition [18]: Active |
